In ChEMBL document CHEMBL1144897, “A potent, selective inhibitor of matrix metalloproteinase-3 for the topical treatment of chronic dermal ulcers” (J Med Chem, 2003):

Legend:
[1] = target: Matrix metalloproteinase-14 (Homo sapiens, UniProt P50281); test: Inhibition of Matrix metalloprotease-14
In short: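 Catalytic-domain MMP-14 stock (10 μM) activated with trypsin (5 μg/mL) for 20 min at 25 °C, then quenched with soybean trypsin inhibitor (50 μg/mL). Run in Tris buffer pH 7.5 (100 mM Tris, 100 mM NaCl, 10 mM CaCl₂, 0.16% Brij 35) with 1 nM enzyme and 10 μM Mca-Pro-Leu-Gly-Leu-Dpa-Ala-Arg-NH₂ (final). Fluorogenic cleavage read; IC50 derived.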

[2] = target: Matrix metalloproteinase-9 (Homo sapiens, UniProt P14780); test: Inhibition of human matrix metalloprotease-9 (MMP-9)
In short: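 Human catalytic-domain MMP-9 stock (1 μM) activated with 1 mM APMA for 1 h at 37 °C. Assayed at 1 nM enzyme in Tris buffer pH 7.5 (100 mM Tris, 100 mM NaCl, 10 mM CaCl₂, 0.16% Brij 35) with ≤1% DMSO. Inhibitor preincubated 15 min at 37 °C, then 5 μM Mca-Arg-Pro-Lys-Pro-Tyr-Ala-Nva-Trp-Met-Lys(Dnp)-NH₂ added for 1 h at 37 °C. Fluorescence read at ex 328/em 393 nm; IC50 taken from dose–response.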

Matrilysin = target: T1, Matrilysin (Homo sapiens, UniProt P09237); test: Inhibition of human matrix metalloprotease-7 (MMP-7)
T1 sequence (P09237 whole entry): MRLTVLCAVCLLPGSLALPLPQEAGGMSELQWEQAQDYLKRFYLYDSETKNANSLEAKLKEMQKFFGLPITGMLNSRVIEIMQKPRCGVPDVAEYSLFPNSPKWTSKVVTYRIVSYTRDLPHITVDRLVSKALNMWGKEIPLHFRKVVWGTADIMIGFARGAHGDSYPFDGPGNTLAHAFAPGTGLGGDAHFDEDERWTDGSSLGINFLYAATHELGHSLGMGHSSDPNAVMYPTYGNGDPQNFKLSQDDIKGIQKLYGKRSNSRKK

Stromelysin-1 = Stromelysin-1 (Homo sapiens, UniProt P08254)
Chain of Stromelysin-1 (P08254 whole entry): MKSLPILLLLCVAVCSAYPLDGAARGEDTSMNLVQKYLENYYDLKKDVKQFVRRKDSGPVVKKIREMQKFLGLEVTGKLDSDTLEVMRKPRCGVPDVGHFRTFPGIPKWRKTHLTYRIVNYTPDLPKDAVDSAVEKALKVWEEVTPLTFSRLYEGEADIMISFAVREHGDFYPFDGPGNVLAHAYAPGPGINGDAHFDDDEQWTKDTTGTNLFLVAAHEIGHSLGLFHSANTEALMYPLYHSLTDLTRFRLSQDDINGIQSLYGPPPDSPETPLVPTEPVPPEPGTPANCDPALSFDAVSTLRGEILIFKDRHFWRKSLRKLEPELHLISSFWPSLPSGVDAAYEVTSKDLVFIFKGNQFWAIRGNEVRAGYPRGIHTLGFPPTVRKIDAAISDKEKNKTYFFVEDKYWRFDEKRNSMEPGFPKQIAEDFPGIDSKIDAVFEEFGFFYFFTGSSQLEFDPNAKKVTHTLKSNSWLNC

Chain of Matrix metalloproteinase-9 (P14780 whole entry): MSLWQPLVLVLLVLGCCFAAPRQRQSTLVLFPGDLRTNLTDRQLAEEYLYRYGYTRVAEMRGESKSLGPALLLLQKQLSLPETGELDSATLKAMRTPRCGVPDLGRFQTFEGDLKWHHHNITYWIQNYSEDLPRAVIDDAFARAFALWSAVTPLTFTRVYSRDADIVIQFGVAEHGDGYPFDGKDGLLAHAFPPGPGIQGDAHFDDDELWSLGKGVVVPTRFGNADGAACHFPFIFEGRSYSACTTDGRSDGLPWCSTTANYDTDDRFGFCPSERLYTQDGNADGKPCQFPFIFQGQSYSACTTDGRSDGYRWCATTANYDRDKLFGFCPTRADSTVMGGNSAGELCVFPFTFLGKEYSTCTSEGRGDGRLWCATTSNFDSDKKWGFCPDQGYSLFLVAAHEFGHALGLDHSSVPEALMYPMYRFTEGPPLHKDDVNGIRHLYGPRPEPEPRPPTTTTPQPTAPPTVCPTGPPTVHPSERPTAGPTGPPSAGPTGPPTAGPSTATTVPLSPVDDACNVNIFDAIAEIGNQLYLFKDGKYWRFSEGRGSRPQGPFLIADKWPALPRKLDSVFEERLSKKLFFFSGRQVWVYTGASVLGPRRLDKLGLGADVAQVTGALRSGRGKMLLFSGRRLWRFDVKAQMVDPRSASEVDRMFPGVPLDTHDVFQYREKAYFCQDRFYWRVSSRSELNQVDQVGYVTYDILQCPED

In the case of `CNC(=O)[C@H](Cc1ccccc1)NC(=O)[C@H](CC(C)C)[C@H](CSc1cccs1)C(=O)NO` [BATIMASTAT], the IC50 [1] is reported as 4.6 nM and the IC50 [2] is reported as 0.6 nM.

For `CNC(=O)[C@H](Cc1ccc(OC)cc1)NC(=O)[C@@H](CC(=O)NO)CC(C)C`, the IC50 (Matrilysin) was 30 nM and the IC50 (Stromelysin-1) was 30 nM.
